In ChEMBL document CHEMBL1149693, “Selective reversible inhibition of human butyrylcholinesterase by aryl amide derivatives of phenothiazine” (Bioorg Med Chem, 2007):
Activity calls are given as the source filed them. The calls are words filed in the database; no cut-off is given here.

How the values were obtained:
Cholinesterase = Cholinesterase (Homo sapiens, UniProt P06276); assay: Inhibition of human plasma BuChE activity; format: cell-free
Procedure, shortened: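 Modified Ellman assay with purified human serum BuChE (0.05 U) in 0.005% gelatin, buffered DTNB pH 8.0. Inhibitor in 50% aqueous acetonitrile (1.67% v/v final), 1:10 serial dilutions. Butyrylthiocholine 3 × 10^-5 to 1.6 × 10^-4 M. A412 read every 5 s for 1 min at 23 °C, at least triplicate. Ki from slope replot of Lineweaver–Burk lines (no inhibitor, two inhibitor levels).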

[1] = target: Acetylcholinesterase (Homo sapiens) (UniProt P22303); assay: Inhibition of recombinant human AChE activity
Acetylcholinesterase (Homo sapiens), sequence (P22303 whole entry): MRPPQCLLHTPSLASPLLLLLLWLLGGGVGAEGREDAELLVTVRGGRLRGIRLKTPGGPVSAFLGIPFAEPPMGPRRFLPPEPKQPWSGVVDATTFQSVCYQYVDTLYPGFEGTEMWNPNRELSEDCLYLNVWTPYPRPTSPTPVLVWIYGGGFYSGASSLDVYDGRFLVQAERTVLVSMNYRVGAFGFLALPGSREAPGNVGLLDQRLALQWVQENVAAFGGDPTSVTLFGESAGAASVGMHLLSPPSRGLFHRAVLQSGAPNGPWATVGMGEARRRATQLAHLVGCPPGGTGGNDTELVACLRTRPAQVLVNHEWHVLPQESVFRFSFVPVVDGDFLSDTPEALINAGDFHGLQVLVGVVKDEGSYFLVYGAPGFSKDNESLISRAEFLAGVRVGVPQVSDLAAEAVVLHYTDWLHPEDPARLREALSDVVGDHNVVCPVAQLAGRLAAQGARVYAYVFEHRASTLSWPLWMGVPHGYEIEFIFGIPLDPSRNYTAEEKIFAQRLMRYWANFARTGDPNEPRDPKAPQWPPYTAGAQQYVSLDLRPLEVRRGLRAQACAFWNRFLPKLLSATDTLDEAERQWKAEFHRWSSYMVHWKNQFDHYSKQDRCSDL
Procedure, shortened: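 Ellman-type assay with recombinant human AChE (0.03 U) in 0.005% gelatin and buffered DTNB pH 8.0. Inhibitor in 50% aqueous acetonitrile, tested as 1:10 serial dilutions. Acetylthiocholine 3 × 10^-5 to 1.6 × 10^-4 M. Absorbance at 412 nm every 5 s over 1 min, 23 °C, generally triplicate and averaged. Lineweaver–Burk plots with and without inhibitor.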

Cholinesterase, sequence (P06276 whole entry): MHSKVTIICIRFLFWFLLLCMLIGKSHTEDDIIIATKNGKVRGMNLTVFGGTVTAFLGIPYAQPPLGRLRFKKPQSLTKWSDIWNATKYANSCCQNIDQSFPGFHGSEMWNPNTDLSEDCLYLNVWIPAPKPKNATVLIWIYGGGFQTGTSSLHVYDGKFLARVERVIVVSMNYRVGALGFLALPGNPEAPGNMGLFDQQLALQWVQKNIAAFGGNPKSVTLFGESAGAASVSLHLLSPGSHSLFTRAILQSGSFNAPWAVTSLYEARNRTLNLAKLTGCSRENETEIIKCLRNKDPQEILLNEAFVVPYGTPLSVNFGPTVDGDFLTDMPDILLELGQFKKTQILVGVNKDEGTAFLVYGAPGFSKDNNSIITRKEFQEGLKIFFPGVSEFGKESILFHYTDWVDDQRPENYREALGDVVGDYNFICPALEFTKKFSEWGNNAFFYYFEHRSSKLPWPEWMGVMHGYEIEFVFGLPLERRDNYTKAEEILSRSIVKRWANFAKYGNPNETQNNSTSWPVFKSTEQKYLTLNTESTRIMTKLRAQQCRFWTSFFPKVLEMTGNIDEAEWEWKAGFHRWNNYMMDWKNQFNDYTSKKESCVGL

SMILES | Ki (Cholinesterase) [µM] | Activity [1]
Cc1cccc(C(=O)N2c3ccccc3Sc3ccccc32)c1 | 1.9 | inactive
O=C(Cc1cccc2ccccc12)N1c2ccccc2Sc2ccccc21 | 0.09 | inactive
O=C(CCc1ccccc1)N1c2ccccc2Sc2ccccc21 | 6.2 | inactive
O=C(c1cccc2ccccc12)N1c2ccccc2Sc2ccccc21 | 0.088 | inactive
O=C(/C=C/c1ccccc1)N1c2ccccc2Sc2ccccc21 | 2.7 | inactive
CC(CC(=O)N1c2ccccc2Sc2ccccc21)c1ccccc1 (stereo not drawn) | 1.7 | inactive
O=C(C(=O)N1c2ccccc2Sc2ccccc21)N1c2ccccc2Sc2ccccc21 | 0.22 | inactive
COc1ccc(C(=O)N2c3ccccc3Sc3ccccc32)cc1 | 1.5 | inactive
O=C(c1ccc(-c2ccccc2)cc1)N1c2ccccc2Sc2ccccc21 | – | inactive
CCC(C(=O)N1c2ccccc2Sc2ccccc21)c1ccccc1 (stereo not drawn) | 0.4 | inactive
Cc1ccccc1C(=O)N1c2ccccc2Sc2ccccc21 | 3.1 | inactive
O=C(Cc1ccc(-c2ccccc2)cc1)N1c2ccccc2Sc2ccccc21 | 1.7 | inactive
O=C(c1ccc([N+](=O)[O-])cc1)N1c2ccccc2Sc2ccccc21 | 0.82 | inactive
O=C(Cc1ccccc1)N1c2ccccc2Sc2ccccc21 | 0.61 | inactive
Cc1ccc(C(=O)N2c3ccccc3Sc3ccccc32)cc1 | 2.5 | inactive
O=C(c1ccc(Br)cc1)N1c2ccccc2Sc2ccccc21 | 1.3 | inactive
O=C(Cc1ccc2ccccc2c1)N1c2ccccc2Sc2ccccc21 | 0.028 | inactive
CC(=O)Oc1ccc(C(=O)N2c3ccccc3Sc3ccccc32)cc1 | 23 | inactive
O=C(CCCc1ccccc1)N1c2ccccc2Sc2ccccc21 | 0.22 | inactive
O=C(c1cccc(Br)c1)N1c2ccccc2Sc2ccccc21 | 0.6 | inactive
O=C(c1c2ccccc2cc2ccccc12)N1c2ccccc2Sc2ccccc21 | 0.0035 | inactive
CC(C(=O)N1c2ccccc2Sc2ccccc21)c1ccccc1 (stereo not drawn) | 0.56 | inactive
O=C(c1ccccc1)N1c2ccccc2Sc2ccccc21 | 5.8 | inactive
O=C(c1ccc2ccccc2c1)N1c2ccccc2Sc2ccccc21 | 0.47 | inactive
CC(C)(C)c1ccc(C(=O)N2c3ccccc3Sc3ccccc32)cc1 | – | inactive
